The source made the active and inactive calls. The calls are words filed in the database; no cut-off is given here.
Legend:
[1] = Cmax in humanized mouse at 200 mg/kg, sc for 8 days measured on day 8 post last dose by LC-MS/MS analysis; type: ADME, organism-based; design: dose 200 mg/kg, route subcutaneous; conditions: in vivo
[2] = Drug uptake in humanized mouse liver at 50 mg/kg, sc after 24 hrs by LC-MS/MS analysis; type: ADME, organism-based; conditions: read-out: Drug uptake
In short: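 Uninfected humanized mice given 50 or 200 mg/kg subcutaneously once daily as a methocel suspension for 8 days; liver concentration measured 24 h after dosing.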

[3] = Plasma concentration in humanized mouse at 50 mg/kg, sc after 24 hrs by LC-MS/MS analysis; type: ADME, organism-based
[4] = Volume of distribution at steady state in C57BL/6 mouse at 2.5 mg/kg, iv by LC-MS/MS analysis; type: ADME, organism-based; conditions: in vivo, read-out: Vdss
[5] = Half life in C57BL/6 mouse at 2.5 mg/kg, iv by LC-MS/MS analysis; type: ADME, organism-based; conditions: in vivo
In short: (§1)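 Single-dose PK in C57BL/6 mice after intravenous or oral dosing, with oral doses of 10 and 50 mg/kg; plasma clearance and volume of distribution taken from the i.v. arm.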

[6] = Half life in C57BL/6 mouse at 50 mg/kg, po by LC-MS/MS analysis; type: ADME, organism-based; conditions: in vivo; in short: as §1
[7] = Tmax in C57BL/6 mouse at 10 mg/kg, po by LC-MS/MS analysis; type: ADME, organism-based; conditions: in vivo
In short: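 Single-dose PK in C57BL/6 mice given compound intravenously and orally, with oral doses of 10 and 50 mg/kg. Plasma clearance, volume of distribution and oral bioavailability were derived from the plasma profiles.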

[8] = Tmax in C57BL/6 mouse at 50 mg/kg, sc by LC-MS/MS analysis; type: ADME, organism-based; conditions: in vivo
In short: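 C57BL/6 mice dosed subcutaneously at 50 mg/kg to bypass first-pass metabolism; plasma and liver levels sampled 24 h after dosing.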

[9] = Inhibition of calcium channel (unknown origin); design: species or system Homo sapiens
Cytochrome P450 2D6 = Cytochrome P450 2D6 (Homo sapiens, UniProt P10635); assay: Inhibition of CYP2D6 (unknown origin); type: ADME
[10] = AUC (0 to 24 hrs) in humanized mouse at 200 mg/kg, sc for 8 days measured on day 8 post last dose by LC-MS/MS analysis; type: ADME, organism-based; design: time < 24 hr, dose 200 mg/kg, route subcutaneous; conditions: in vivo
[11] = Half life in humanized mouse at 50 mg/kg, sc measured on day 1 post dose by LC-MS/MS analysis; type: ADME, organism-based; conditions: in vivo
[12] = target: Core antigen (Hepatitis B virus) (UniProt Q03732); assay: Induction of HBV Maleimidyl BoDIPY-FL-labeled capsid Cp*150 mutant aggregation incubated for 30 mins measured every 10 secs for 30 mins by fluorescence quenching assay
[13] = Drug metabolism in human primary hepatocytes assessed as cleavage of N-phenylamide; type: ADME, cell-based, Hepatocyte
In short: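 Compound incubated with primary hepatocytes and checked for cleavage of the N-phenylamide bond.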

Sequence of Core antigen (Hepatitis B virus) (Q03732 as listed by the source): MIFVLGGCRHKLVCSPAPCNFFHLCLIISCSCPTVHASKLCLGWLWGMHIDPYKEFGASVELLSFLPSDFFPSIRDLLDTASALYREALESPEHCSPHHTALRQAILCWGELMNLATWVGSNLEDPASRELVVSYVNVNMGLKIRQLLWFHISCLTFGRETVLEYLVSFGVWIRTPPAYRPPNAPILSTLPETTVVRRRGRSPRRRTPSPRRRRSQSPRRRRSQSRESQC
Sequence of Cytochrome P450 2D6 (P10635 whole entry): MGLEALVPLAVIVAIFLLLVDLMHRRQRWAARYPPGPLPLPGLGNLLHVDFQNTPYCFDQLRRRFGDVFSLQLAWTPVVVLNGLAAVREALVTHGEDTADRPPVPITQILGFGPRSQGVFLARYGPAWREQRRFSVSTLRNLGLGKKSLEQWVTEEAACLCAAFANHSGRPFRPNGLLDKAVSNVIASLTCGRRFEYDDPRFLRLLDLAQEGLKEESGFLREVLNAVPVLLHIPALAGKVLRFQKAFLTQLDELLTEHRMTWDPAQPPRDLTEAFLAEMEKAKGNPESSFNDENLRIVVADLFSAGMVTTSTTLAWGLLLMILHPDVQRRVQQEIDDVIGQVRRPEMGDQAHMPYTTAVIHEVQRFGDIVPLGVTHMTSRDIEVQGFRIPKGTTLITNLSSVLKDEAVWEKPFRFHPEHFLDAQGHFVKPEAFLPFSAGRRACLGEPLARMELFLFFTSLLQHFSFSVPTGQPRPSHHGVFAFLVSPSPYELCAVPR

Cc1cc(NC(=O)c2cccc(S(=O)(=O)N[C@H]3CCOC3)c2)ccc1F
Cmax [1]: 7700 ng/mL | concentration at 24 h [2]: 570 ng/g | concentration at 24 h [3]: 167 ng/mL | Vd [4]: 1.3 L/kg | half-life [5]: 0.42 h | half-life [6]: 2.4 h | Tmax [7]: 0.5 h | Tmax [8]: 1 h | IC50 [9]: > 10 µM | IC50 (Cytochrome P450 2D6): > 10 µM | AUC at 24 h [10]: 86900 ng·h/mL | half-life [11]: 1.1 h | Activity [12]: Active | Drug metabolism [13]: Metabolite_Notdetected

From ChEMBL document CHEMBL4138314, “Synthesis and Evaluation of N-Phenyl-3-sulfamoyl-benzamide Derivatives as Capsid Assembly Modulators Inhibiting Hepatitis B Virus (HBV)” (J Med Chem, 2018)
